In paper PMC11495195 (Drug Design, Development and Therapy, 2024):

Experiments:
[1] = Body weight and side-effects in H1299 xenograft mice; assay type: in vivo; conditions: 6 mg/kg intraperitoneal; for body weight change: after 21 days of administration
In short: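 Female BALB/c nude mice, 5 weeks old, kept pathogen-free, received 1.4 × 10^6 NCI-H1299 cells subcutaneously. At about 75 mm3 tumours, mice were randomised (n = 5). Dosing was intraperitoneal at 6 mg/kg: vehicle (2% DMSO, 30% PEG-400, 68% ddH2O) or test compound daily for 21 days, doxorubicin every 3 days. Body weight was weighed every 3 days; mean ± SEM.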

[2] = In vitro liver microsome stability, human; assay type: in vitro ADME; conditions: human liver microsomes; mean ± SD (n = 5)
In short: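 Test compound at 20 μM final was incubated with 0.5 mg/mL human or mouse liver microsomes and NADPH in 0.1 M phosphate buffer for 30 min at 37°C. The reaction was quenched with 2 volumes of cold acetonitrile plus internal standard, held overnight at −20°C and centrifuged. Supernatant was analysed by UPLC-MS/MS. 6-Hydroxycoumarin was the positive control; a no-NADPH blank was the negative control.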

[3] = target: PDHK1 (Homo sapiens, UniProt Q15118); experiment: In vitro PDHK activity assay; assay type: biochemical; conditions: read-out: Inhibition% at 10 µM, PDHK1, 10 µM; mean ± SD (n = 5)
PDHK1, sequence (Q15118 29-436): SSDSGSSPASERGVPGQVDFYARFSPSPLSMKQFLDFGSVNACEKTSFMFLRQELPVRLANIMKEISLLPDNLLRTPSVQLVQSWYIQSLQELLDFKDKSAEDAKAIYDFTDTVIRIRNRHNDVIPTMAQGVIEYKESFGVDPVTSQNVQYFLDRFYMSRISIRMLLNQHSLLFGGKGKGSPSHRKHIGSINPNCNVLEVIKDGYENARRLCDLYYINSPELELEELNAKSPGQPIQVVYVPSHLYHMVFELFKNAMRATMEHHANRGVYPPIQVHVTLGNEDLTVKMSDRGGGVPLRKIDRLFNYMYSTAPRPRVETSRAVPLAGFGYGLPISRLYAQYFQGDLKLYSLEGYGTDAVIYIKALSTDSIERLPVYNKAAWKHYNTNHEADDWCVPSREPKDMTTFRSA

In the case of `CC(C)Oc1ccc(S(=O)(=O)c2ccc(Oc3cc(OCC(N)=O)c(C(=O)C(Cl)Cl)cc3[N+](=O)[O-])cc2)cc1` [Compound 32, 2-(2-(2,2-Dichloroacetyl)-5-(4-((4-isopropoxyphenyl)sulfonyl)phenoxy)-4-nitrophenoxy)acetamide], the other side-effects ([1]; 21 days) is reported as “No other side-effects were observed”, the body weight change [1] is reported as “decreased very little” and the “CLint” value [2] is reported as 29.7 µL/min/mg.
With `COc1cccc2c1C(=O)c1c(O)c3c(c(O)c1C2=O)C[C@@](O)(C(=O)CO)C[C@@H]3O[C@H]1C[C@H](N)[C@H](O)[C@H](C)O1` [DOX, doxorubicin, reference compound] the body weight change [1] was “significant body weight loss”.
`O=C1c2ccccc2C(=O)c2c(Oc3ccc(C(=O)C(Cl)Cl)cc3[N+](=O)[O-])cccc21` [Compound 18, 1-(4-(2,2-Dichloroacetyl)-2-nitrophenoxy)anthracene-9,10-dione] showed an inhibition at 10 µM [3] of 26.5 to 30.1%.
